Compound activity from PubChem BioAssay.
DDE Tn7 FP inh – inhibitors of Tn7 peptide binding to fibrin DD(E), primary screen, biochemical, fluorescence polarization, human fibrin, Tn7 probe; FP displacement of FITC-Tn7 peptide from fibrin DD(E); 0% = median of compound wells per plate; inhibition, % at 8.3 µM; Fibrinogen beta chain (Homo sapiens), P02675; actives 0.13% (n = 370,000); AID 720508, 2013;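 active = inhibition above the mean of compounds falling within the control limits plus 3 SD of them, cut at about 14% in these data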;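 note: 0% = plate median of compound wells and 100% = 10 µM Aha-Tn7 peptide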
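assay system = human clot-derived fibrin DD(E) complex | quantity = Fibrin-DD(E) at 2 µM final | timing = 10 min preincubation, 3 h with tracer, room temperature | signal = fluorescence polarization | measure = percent inhibition | benchmarks = high control wells with 10 µM unlabelled Aha-Tn7 peptide (full inhibition) | replicates = singlicate testing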
ABHD4 inh – ABHD4 inhibitors, primary screen, biochemical, fluorescence polarization, mouse | (Lyso)-N-acylphosphatidylethanolamine lipase (Mus musculus), Q8VD66 | inhibition, % at 8.92 µM | actives 0.54% (n = 370,000) | AID 720543, 2013 | purified mABHD4, FP-Rh probe fluorescence polarization;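 active = inhibition exceeding the mean over every tested compound plus 3 SD, cut at about 30% in these data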;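 note: 0% = plate median of compound wells and 100% = S159A mutant with DMSO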
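Assay system: wild-type mouse ABHD4 protein; compound: single nominal dose of 8.92 µM, 0.89% DMSO final; schedule: 45 min + 60 min at 25 °C; measured by: FP readout, ex 525 nm / em 598 nm; evaluation: % inhibition of FP-Rh probe binding versus controls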
HTRA1 inh – HTRA1 serine protease inhibitors, primary screen, biochemical, fluorescence polarization, HTS; Q92743; inhibition, % at 5.96 µM; actives 0.5% (n = 340,000); AID 504803, 2011; recombinant HTRA1, FP-rhodamine activity-based probe; in the data active = inhibition above about 36%;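 note: 0% = enzyme with DMSO and 100% = wells lacking enzyme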
Target sequence (Q92743 whole entry, looked up): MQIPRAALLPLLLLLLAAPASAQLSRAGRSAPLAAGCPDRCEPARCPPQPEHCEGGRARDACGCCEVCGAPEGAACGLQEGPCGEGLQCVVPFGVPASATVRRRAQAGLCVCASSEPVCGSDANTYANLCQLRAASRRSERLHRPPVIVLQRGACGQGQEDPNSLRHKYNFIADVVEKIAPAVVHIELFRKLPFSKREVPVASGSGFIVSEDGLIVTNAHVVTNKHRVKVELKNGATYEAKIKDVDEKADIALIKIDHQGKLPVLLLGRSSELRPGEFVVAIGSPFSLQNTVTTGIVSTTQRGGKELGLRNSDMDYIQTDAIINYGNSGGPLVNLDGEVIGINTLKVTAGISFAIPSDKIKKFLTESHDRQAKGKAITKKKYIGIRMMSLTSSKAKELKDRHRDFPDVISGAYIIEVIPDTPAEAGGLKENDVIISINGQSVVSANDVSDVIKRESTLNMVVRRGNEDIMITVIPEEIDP
DDE Tn6 FP inh – inhibitors of Tn6 peptide binding to fibrin DD(E), primary screen, biochemical, fluorescence polarization, human fibrin, Tn6 probe; Fibrinogen beta chain (Homo sapiens), P02675; Fibrin DD(E) TRITC-Tn6 fluorescence polarization displacement; inhibition, % at 8.3 µM; actives 0.21% (n = 370,000); AID 720509, 2013;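 active = inhibition above a per-campaign cutoff: mean of compounds within control limits plus 3 SD, cut at about 15% in these data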;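 note: 0% = median of all compound wells on the plate and 100% = blocking peptide control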
SIAE inh – human SIAE inhibitors, primary screen, biochemical, fluorescence polarization, FP-Rh probe, 1536-well HTS; Sialate O-acetylesterase (Homo sapiens), Q9HAT2; SIAE FP-Rh probe binding; inhibition, % at 9.66 µM; actives 0.69% (n = 370,000);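 active = inhibition above a cutoff: mean of compounds within the control limits plus 3 SD of those, cut at about 17% in these data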;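 note: 0% = plate median of compound wells and 100% = probe without SIAE protein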
TCR-CD3 inh – inhibitors of human TCR-CD3 interaction, primary screen, biochemical, fluorescence, TAMRA-labeled TCR probe | T-cell receptor (TCR) | actives 0.37% (n = 360,000) | inhibition, % at 9.4 µM; in the data active = inhibition above about 19%;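 note: recombinant mutant TCR 2C K166C tagged with TAMRA read by polarization; 0% = receptor in buffer alone and 100% = receptor with positive control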
HTRA1 conf – HTRA1 protease inhibitors, retest, confirmation, biochemical, fluorescence polarization; shares compounds with HTRA1 inh; recombinant HTRA1, FP-rhodamine activity-based probe; inhibition, % at 5.96 µM; actives 66% (n = 1,600); AID 540248, 2011;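 active = mean inhibition over three repeats above a set limit taken from the earlier primary screen, cut at about 37% in these data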;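 note: 0% = HTRA1 with DMSO and 100% = wells lacking HTRA1; inhibitors block probe binding so polarization drops and inhibition rises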
* marks the source's active call; other numbers are inactive results; nt = no result shown. Only some compounds are listed: those with a hit (about 1.8% of all), similar ones and a draw of the others.

SMILES	DDE Tn7 FP inh	ABHD4 inh	HTRA1 inh	DDE Tn6 FP inh	SIAE inh	TCR-CD3 inh	HTRA1 conf
Oc1c(I)cc(Cl)c2cccnc12	3	27	54*	0	17	9	87*
Cc1cccc(NC(=S)Nc2cccc3ccccc23)c1	-5	22	-4	-7	17	-1	nt
CCCCn1c(SCC(=O)c2ccc(O)c(O)c2)nc2ccsc2c1=O	nt	nt	59*	nt	nt	nt	61*
O=C(C1=C(O)C(=O)N(c2nc3ccc(Cl)cc3s2)C1c1ccco1)c1ccco1 (stereo not drawn)	0	28	39*	-6	5	18	-54
Cn1ccc2c(N3CCOCC3)cc3c(c21)C1CCC3O1 (stereo not drawn)	-5	10	nt	0	1	-3	nt
Cc1ccc(NS(=O)(=O)c2ccccc2)c(NS(=O)(=O)c2ccccc2)c1	3	12	-9	-6	-5	2	nt
CCC(=O)NC(c1cccs1)c1cc(Cl)c2cccnc2c1O (stereo not drawn)	-4	8	54*	-5	17	1	65*
Cc1ccccc1NC(=O)CSc1nnc(CNC(=O)c2ccco2)n1C	0	3	6	-7	-3	8	nt
CCOC(=O)c1c(C)oc2c(CC(=O)c3ccccc3)c(Cl)c(O)c(O)c12	-27	26	46*	6	8	-6	4
CC(C)(C)c1ccc(C(=O)NC(=S)NNC(=O)c2cccs2)cc1	2	10	15	-9	5	-2	nt
Oc1c(C(c2ccccn2)N2CCCCC2)cc(Cl)c2cccnc12 (stereo not drawn)	1	6	53*	4	4	-1	55*
O=C(O)c1ccc2c(c1)[C@@H]1C=CC[C@@H]1[C@H](c1ccccn1)N2	-2	70*	47*	2	17*	25*	22
O=C(CSc1nc2ccccc2o1)NCC1CCCO1 (stereo not drawn)	-1	-10	55*	5	5	-12	13
S=c1nc(-c2sccc2OCc2ccc(Cl)cc2Cl)[nH][nH]1	6	3	3	5	17	0	nt
CCCCCCCC[n+]1cccc(C(=O)N(CC)CC)c1	1	-1	3	2	-2	4	nt
Cc1ccc(F)cc1C(=O)N1CCCC(C)(C(=O)NS(=O)(=O)C2CC2)C1 (stereo not drawn)	2	-3	nt	1	4	2	nt
COc1cc(/C=N/Nc2ccc(Cl)cc2)ccc1OC(=O)c1cccs1	3	1	47*	6	10	1	68*
CN(C)c1ccc(C2NC(=O)c3ccccc3N2)cc1 (stereo not drawn)	1	-2	7	0	17	-6	nt
CCCCNC(=O)C1c2ccccc2OCC(=O)N1CCOC (stereo not drawn)	4	0	nt	-3	-3	7	nt
Cc1nnsc1C(=O)NNc1c(Cl)cccc1Cl	2	4	-2	-5	1	-9	nt
Cc1nn(-c2ccccc2)c2c1C(c1ccc(O)c(O)c1)N1C(=N2)C(Nc2ccccc2)=Nc2ccccc21 (stereo not drawn)	-4	4	50*	-4	9	1	53*
CCC(=O)NC(c1cc(Cl)c2cccnc2c1O)C1CC1 (stereo not drawn)	5	1	39*	3	8	6	51*
O=C(CSc1nnc(CNC(=O)c2cccs2)o1)Nc1ccccc1F	0	-2	1	3	-5	1	nt
